Screening data from PubChem BioAssay.
CHRM4 agonist = CHRM4 agonism in calcium assay | P08173 | CHO-K1 hM4/Gqi5, Fluo-8 calcium fluorescence; vehicle 0%, full acetylcholine response 100% | activation, % at 3 µM | 0.14% of 360,000 active | AID 624127;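 active = activation above the run mean over all test wells plus 3 SD, cut at about 32% in these data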;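 also: peak over basal fluorescence ratio per well then scaled between controls; 0% = DMSO wells and 100% = acetylcholine at EC100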
M4 PAM = CHRM4 positive allosteric modulation; P08173; CHO-K1 hM4/Gqi5, Fluo-8 calcium fluorescence, ACh EC20; 0% = ACh EC20, 100% = maximal ACh; activation, % at 3 µM; 0.4% of 360,000 active;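 active = activation above its plate's cutoff, the mean activation of sample wells plus 3 SD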
CHRM4 antagonist = CHRM4 antagonism in calcium assay | AID 624125 | CHO-hM4 cells, ACh EC80, Fluo-8 calcium fluorescence | inhibition, % at 3 µM | 0.73% of 360,000 active | P08173;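 active = inhibition above its plate's cutoff, the mean inhibition of sample wells plus 3 SD, cut at about 27% in these data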;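 also: 0% = acetylcholine EC80 with DMSO and 100% = DMSO without agonist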
TAAR1 ag = agonists of human TAAR1. CHO RD-HGA16 TAAR1, Fluo-8 calcium fluorescence; vehicle wells 0%, saturating PEA agonist 100%. activation, % at 3 µM. 0.99% of 360,000 active;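 active = activation above the mean activation of all test compounds in the run plus 3 SD, cut at about 38% in these data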
Target sequence (Q96RJ0 whole entry, looked up): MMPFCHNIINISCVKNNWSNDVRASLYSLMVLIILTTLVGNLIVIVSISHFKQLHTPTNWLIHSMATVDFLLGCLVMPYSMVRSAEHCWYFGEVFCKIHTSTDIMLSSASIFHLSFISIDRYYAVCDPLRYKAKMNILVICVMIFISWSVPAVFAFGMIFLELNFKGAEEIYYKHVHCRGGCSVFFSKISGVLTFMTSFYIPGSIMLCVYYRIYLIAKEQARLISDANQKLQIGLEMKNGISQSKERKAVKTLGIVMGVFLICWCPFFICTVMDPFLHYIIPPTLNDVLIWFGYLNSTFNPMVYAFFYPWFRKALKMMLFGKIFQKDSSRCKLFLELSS
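Signal – calcium-sensitive Fluo-8 signal, excitation 470-495, emission 515-575 nm · System – RD-HGA16 (CHO) cells co-expressing Gα16 and hTAAR1 · Incubation – 17-24 h seeding, 75 min 37 °C dye, 30 min RT · Compound dosing – 3 µM single concentration · Repeats – no replicates (n 1)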
TAAR1 antagonist = human TAAR1 antagonism; Q96RJ0; CHO RD-HGA16 TAAR1, Fluo-8 calcium fluorescence, antagonist; inhibition, % at 3 µM; 1.5% of 360,000 active;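 active = inhibition above a per-plate cutoff, the mean inhibition of test compounds on that plate plus 3 SD, cut at about 49% in these data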;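 also: 0% = DMSO plus EC80 beta-PEA response and 100% = DMSO alone without agonist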
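Test system: hTAAR1-expressing CHO RD-HGA16 cells, Gα16-coupled; Probe or stimulus: EC80 β-phenethylamine stimulus; Compound dosing: single nominal final test compound concentration of 3 µM; Timing: 140 s kinetic read after compound, 140 s after agonist; Signal: Fluo-8 calcium-sensitive fluorescence; Measure: % inhibition of agonist calcium response; Controls: DMSO and EC80 PEA controls.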
* hit, by the source's call. Most compounds without a hit are left out; they make up all but 3% or so of the library.

COc1ccccc1C1(O)C(=O)Nc2ccccc21 (configuration not stated) was read as CHRM4 agonist 2.4, M4 PAM 14.6*, CHRM4 antagonist -12.8, TAAR1 ag -0.1 and TAAR1 antagonist -12.4.
`O=C(CSCc1ccc(F)cc1)N1CCN(c2ccccc2)CC1` gave CHRM4 agonist 5.2, M4 PAM 30.5*, CHRM4 antagonist -14.5, TAAR1 ag 2.3 and TAAR1 antagonist 2.5.
COc1ccnc(Oc2ccc(F)cc2)c1C(=O)N/C=N/OCc1ccc(F)cc1 was read as CHRM4 agonist 15.4, M4 PAM -4.0, CHRM4 antagonist 9.1, TAAR1 ag 48.9* and TAAR1 antagonist 18.7.
`CCOC(=O)c1ccc(NC(=O)CN(c2ccc(C)cc2)S(=O)(=O)c2c(C)n[nH]c2C)cc1` gave CHRM4 agonist 15.2, M4 PAM -9.3, CHRM4 antagonist 7.8, TAAR1 ag 33.8 and TAAR1 antagonist 51.9*.
Screening CSc1nsc(SC)c1C(=O)N1CCN(S(=O)(=O)c2ccc(C)cc2)C1C(C)C (configuration not stated) returned CHRM4 agonist 8.8, M4 PAM -5.3, CHRM4 antagonist -9.7, TAAR1 ag 9.3 and TAAR1 antagonist 49.2*.
`O=C(N[C@H](C(=O)N1CCC[C@H]1C(=O)NCc1ccccc1)C1CCCCC1)c1ccc(Cl)cc1Cl` gave TAAR1 ag -1.8 and TAAR1 antagonist -10.7.
`C/C(=N\Nc1ccc([N+](=O)[O-])cc1)c1ccc(O)cc1` gave CHRM4 agonist 16.7, M4 PAM -6.4, CHRM4 antagonist 6.4, TAAR1 ag 19.4 and TAAR1 antagonist 54.9*.
For COc1cc(CNCC(O)c2ccccc2)ccc1OCc1ccc(Cl)nc1 (configuration not stated) the results were CHRM4 agonist 5.9, M4 PAM -3.0, CHRM4 antagonist -10.4, TAAR1 ag 39.2* and TAAR1 antagonist -10.6.
Cc1ccc(NC(=S)NCc2cccnc2)cc1 was read as CHRM4 agonist 0.9, M4 PAM 15.9*, CHRM4 antagonist 1.1, TAAR1 ag 6.5 and TAAR1 antagonist 4.1.
`Cc1cc(C)c(C)c(S(=O)(=O)N2CCN(Cc3nc4ccccc4[nH]3)CC2)c1C` gave CHRM4 agonist 27.1, M4 PAM -10.4, CHRM4 antagonist 7.1, TAAR1 ag 20.5 and TAAR1 antagonist 49.5*.
Screening Cc1cc(C(=O)N/N=C\c2ccc(COc3ccc([N+](=O)[O-])cc3)o2)ccc1[N+](=O)[O-] returned CHRM4 agonist 4.3, M4 PAM -8.3, CHRM4 antagonist -3.1, TAAR1 ag 13.6 and TAAR1 antagonist 54.5*.
`Cn1c2c(c(=O)n(C)c1=O)CN(Cc1ccccc1)CN2` gave CHRM4 agonist 0.8, M4 PAM -1.7, CHRM4 antagonist -1.4, TAAR1 ag 2.7 and TAAR1 antagonist -15.9.
Screening Cc1cc(Oc2cccc3c2S(=O)(=O)N([C@H](C)c2ccccc2)C[C@@H](COCc2ccccc2)O3)cc(C)c1C returned TAAR1 ag 2.9 and TAAR1 antagonist 1.8.
O=C(COC(=O)c1cccc(OC(F)F)c1)Nc1ncccn1 was read as CHRM4 agonist 0.7, M4 PAM 1.1, CHRM4 antagonist -6.2, TAAR1 ag 5.5 and TAAR1 antagonist 4.6.
`CS(=O)(=O)n1c2ccccc2c(=O)n1-c1ccccc1CCl` gave CHRM4 agonist 1.7, M4 PAM -0.5, CHRM4 antagonist -0.3, TAAR1 ag 1.3 and TAAR1 antagonist -15.9.
Screening CCCc1c(-c2ccccc2OC)ncn1CCc1ccccc1OC returned TAAR1 ag 31.9 and TAAR1 antagonist 21.0.
`Cc1ccc([N+](=O)[O-])cc1NC(=O)c1ccc(C(C)(C)C)cc1` gave CHRM4 agonist 17.0, M4 PAM -19.2, CHRM4 antagonist -8.2, TAAR1 ag 7.3 and TAAR1 antagonist 53.5*.
`O=C(O)c1cccc(-c2ccc(/C=N/Nc3ccc([N+](=O)[O-])cc3)o2)c1` gave CHRM4 agonist 11.8, M4 PAM -17.4, CHRM4 antagonist 27.3*, TAAR1 ag 43.9* and TAAR1 antagonist 57.4*.
Screening CCCCNCc1ccc(OCc2ccc(Cl)nc2)c(OC)c1 returned CHRM4 agonist 0.7, M4 PAM -6.2, CHRM4 antagonist 12.1, TAAR1 ag 2.0 and TAAR1 antagonist -24.8.
